An excerpt weighted towards active compounds, which were near 2% of everything screened.
C8 TRAIL sens = viability loss with TRAIL in NB7+C8 cells, primary screen, TRAIL sensitizer project, cell-based, ATPlite luminescence. inhibition (viability loss, TRAIL sensitization), % at 10 µM. 360,000 tested, 1% active;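 active = compounds causing at least 50% loss of cell viability in the single-dose screen, relative to plate controls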
PPC-1+TRAIL kill = compounds killing PPC-1 cancer cells with TRAIL present, primary screen, TRAIL potentiator project, ATPLite luminescence, uHTS; cell killing (% activity), % at 4 µM or 5 µM; PPC-1 cells + TRAIL, ATPLite viability luminescence; AID 1443, 2008; 220,000 tested, 0.41% active;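 active = cell killing above 50% in the first pass at 4 µM, then a duplicate retest at 5 µM averaging 50% or more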;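 also: plate controls were cells with TRAIL plus DMSO for no effect and medium-only wells lacking cells for full effect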
FLuc stim CS = FLuc activators, initial screening, artefact control for FLuc-dependent activation tests, biochemical, ATPlite luminescence | Luciferin 4-monooxygenase (Photinus pyralis), P08659 | ATPlite luciferase biochemical, 10 min; 0 = ATP-free wells, 1 = DMSO control | 200,000 tested, under 10 active | activation factor at 10 µM;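 active = luciferase activation factor, scaled between plate controls, of at least 2 with compound at 10 µM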
Target sequence (P08659 whole entry, looked up): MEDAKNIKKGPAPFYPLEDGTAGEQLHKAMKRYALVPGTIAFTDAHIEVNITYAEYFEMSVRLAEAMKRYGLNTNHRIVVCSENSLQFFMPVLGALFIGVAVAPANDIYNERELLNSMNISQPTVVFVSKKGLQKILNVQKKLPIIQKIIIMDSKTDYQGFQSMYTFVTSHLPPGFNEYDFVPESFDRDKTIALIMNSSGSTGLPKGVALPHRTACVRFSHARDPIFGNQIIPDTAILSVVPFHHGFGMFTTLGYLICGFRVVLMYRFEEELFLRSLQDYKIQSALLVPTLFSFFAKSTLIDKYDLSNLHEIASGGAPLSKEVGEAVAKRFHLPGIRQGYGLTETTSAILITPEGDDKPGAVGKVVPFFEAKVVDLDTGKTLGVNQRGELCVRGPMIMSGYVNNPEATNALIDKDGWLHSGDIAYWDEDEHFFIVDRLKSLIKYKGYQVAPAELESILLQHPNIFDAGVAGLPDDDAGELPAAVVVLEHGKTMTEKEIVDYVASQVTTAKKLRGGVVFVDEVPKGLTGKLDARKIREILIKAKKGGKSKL
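System: luciferase plus luciferin reagent, cell-free; medium: PBS as buffer for the ATP substrate; dosing: test compounds dosed from 2 mM stocks in 100% DMSO; timing: 10 min post-reagent at room temperature; measured by: luminescence measurement of luciferase light output; evaluation: luciferase activation, seen as luminescence increase over controls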
FLuc inhib CS = firefly luciferase enzyme inhibitors, primary screen, artefact control for luciferase-based inhibitor screens, biochemical, luminescence, ATPLite | Luciferin 4-monooxygenase (Photinus pyralis), P08659 | 10 min | inhibition, % at 10 µM | 200,000 tested, 1.5% active | AID 1006, 2008;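 active = inhibition above about 50% when tested at 10 µM, limit read from the data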
HSP90 refold inh = HSP90 inhibitors, primary screen, cell lysate, luminescence | Rabbit reticulocyte lysate, luciferase refolding luminescence, 3 h | 290,000 tested, 0.91% active | inhibition, % at 5.6 µM | AID 1789, 2009;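 active = inhibition above the screen-wide mean plus 3 SD, computed separately per campaign, cut at about 16% in these data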;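 also: 0% = DMSO wells and 100% = 60 µM geldanamycin wells; inhibitors lower the luminescence because luciferase stays unfolded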
* hit, by the source's call; . = no result shown.

SMILES | C8 TRAIL sens | PPC-1+TRAIL kill | FLuc stim CS | FLuc inhib CS | HSP90 refold inh
O=C(O)c1cc(-c2ccc3ccccc3n2)nc2ccccc12 | 78* | . | . | . | 10
COCCNC(=O)C1(C)CCN(C(=O)c2ccc(OC)c(F)c2)C1 (stereo not drawn) | -22 | . | . | . | .
Cc1ccccc1-n1nnnc1SCC(N)=O | 3 | 7 | 1.1 | -7 | 2
CCn1c(/C=C/c2ccccc2)nc2ccccc2c1=O | 1 | 1 | 1 | 0 | 0
COc1ccccc1/C(C)=N/Oc1cc(N)cc([N+](=O)[O-])c1 | -18 | . | . | . | .
COc1ccc(/C=C(\CC(=O)O)c2nc3ccccc3o2)cc1 | -8 | 5 | 0.9 | 12 | 2
Cc1nc(-c2noc(-c3ccccc3Cl)n2)c(C(F)(F)F)o1 | 9 | -2 | . | . | 4
COc1c(/C=N/NC(=O)c2ccccc2O)c(CCN(C)C(C)=O)cc2c1OCO2 | -1 | 18 | 0.2 | 85* | -1
C=CCc1cccc(C=Nc2c[nH]c(=O)[nH]c2=O)c1O | 2 | . | . | . | -6
O=C(O)c1cc(-c2ccc3ccccc3c2)nc2ccc(F)cc12 | 54* | . | . | . | -7
COc1cccc(-c2cc3nc(-c4ccccc4)cc(=O)n3[nH]2)c1 | 41* | . | . | . | 3
CNC(=O)N/N=C(\N)c1ccccn1 | -15 | 0 | . | . | -1
CCCc1c(C(=O)N/N=C/C(C)=C/c2ccccc2)nnn1-c1nonc1N | 26 | . | . | . | 3
O=C(/C=C/c1ccc(F)cc1)c1ccccc1Br | 12 | 29 | 1 | 3 | 3
CSc1ccccc1-c1nnc(-c2ccccc2)o1 | 39 | 10 | 0.4 | 64* | 6
CC(C(=O)NCCc1ccc(F)cc1)N1CCN(Cc2ccccc2)CC1 (stereo not drawn) | -15 | 3 | 1 | -2 | -2
O=C(NNC(=O)c1ccc([N+](=O)[O-])cc1)c1ccncc1 | -7 | 2 | 1 | -4 | -1
COC(=O)C1C(=O)c2c([nH]c(C(=O)OC3CCCC3)c2C)CC1C (stereo not drawn) | 47 | 37 | 0.4 | 56* | -3
O=c1nccc(N/N=C/c2ccccc2O)[nH]1 | 64* | . | . | . | 16*
Cc1ccc(N(NC(=O)C(O)(c2ccccc2)c2ccccc2)C(=O)CCl)cc1 | 54* | 30 | 0.9 | 5 | -1
OC(CNCCCCNCC(O)C(F)(F)F)C(F)(F)F (stereo not drawn) | -2 | -11 | 1.1 | -6 | -2
COc1ccc(NC(=O)C2=Cc3cccc(OC)c3OC2)cc1 | 26 | 34 | 0.4 | 55* | 0
Brc1ccc(-c2nc3ccccc3s2)s1 | 24 | 22 | 0.4 | 64* | -4
C/C(=N/NC(=O)c1ccc2c(c1)OCO2)c1cccc(NC(=O)C(C)(C)C)c1 | 34 | 21 | 0.5 | 53* | 2
O=C(NC1CC1)C1CCN(S(=O)(=O)c2ccc(Cl)c([N+](=O)[O-])c2)CC1 | 64* | . | . | . | .
SMILES | C8 TRAIL sens | PPC-1+TRAIL kill | FLuc stim CS | FLuc inhib CS | HSP90 refold inh
CCc1cc2c(COC(=O)CCNS(=O)(=O)c3cccc(C(F)(F)F)c3)cc(=O)oc2cc1O | 54* | . | . | . | .
Cc1ccc(/C=N/Nc2nc3ccccc3s2)o1 | 43 | 2 | 0.4 | 60* | 4
COc1ccc2nc(N3C(=O)CNC3=S)sc2c1 | 50* | 35 | . | . | 4
COC(=O)C(C)N1C(=O)S/C(=C/c2cc(C)n(-c3ccccn3)c2C)C1=O (stereo not drawn) | 58* | 22 | 0.4 | 58* | 11
COc1ccccc1-n1cc(C(=O)NCC(=O)N2CCN(c3ccccc3)CC2)c2ccccc2c1=O | 32 | 40 | 0.3 | 70* | -1
Brc1cc2c(cc1-c1nc3ccccc3s1)OCO2 | -3 | . | . | . | 2
Cc1cc(=O)oc2cc(OCC(=O)Nc3ccc(N4CCC(C)CC4)cc3)ccc12 | 22 | . | . | . | 1
CCn1nnc(NC(=O)c2ccc(Br)o2)n1 | -8 | . | . | . | -3
O=C(NNC(=O)c1cc(OCC(F)(F)F)ccc1OCC(F)(F)F)c1cccc(C(F)(F)F)c1 | 52* | -14 | 1.1 | -6 | -1
O=C(O)c1ccccc1-c1cn2cc(Cl)ccc2n1 | 22 | 27 | 0.4 | 62* | 1
COc1cccc(/C=N/NC(=O)c2cc(-c3cccn3C)n[nH]2)c1O | 55* | 30 | 0.6 | 38 | 6
C[C@H](CO)N1C[C@H](C)[C@@H](CN(C)S(=O)(=O)c2ccccc2F)Oc2ncc(Br)cc2C1=O | -1 | . | . | . | .
C/C(=N\OC(=O)c1ccc(C)cc1)c1sc(C)nc1C | 13 | -16 | 0.2 | 76* | -5
Cc1ccc(N2C(N)=NC(N)=NC2(C)C)c(C)c1 | 72* | -30 | 1 | -3 | 0
CC1=C(C(=O)N2CCOCC2)CC(CC(=O)NCCc2ccccn2)C(=O)N1Cc1ccccc1 (stereo not drawn) | 11 | . | . | . | .
COc1cc2c3nnc(-c4ccc(F)cc4)c-3cn(Cc3ccc(F)cc3)c2cc1OC | 1 | 11 | 1 | 3 | -3
CCCCCCN(C(=O)CCl)c1ccccc1 | 96* | 22 | . | . | 4
CN(C)CCNCCCNc1c2ccccc2nc2cccc([N+](=O)[O-])c12 | 61* | . | . | . | .
COc1ccccc1C/C(N)=N/OC(=O)c1ccc(C)c([N+](=O)[O-])c1 | 55* | 3 | 1.1 | -9 | -3
O=C(Cn1nnc2ccccc21)OCC(=O)c1ccc(F)cc1 | -15 | 4 | . | . | 2
Cc1cc(C)n2c(=O)c3ccc(Cl)cc3nc2c1C#N | -3 | -13 | 1 | -2 | -3
CCN(CC)c1ccc(/C=C2\C(=O)c3ccc(C(=O)O)cc3C2=O)cc1 | 1 | 15 | 0.1 | 92* | 8
COc1ccc(/C=C/C(=O)Nc2cccc(C(C)=O)c2)cc1 | 42 | 48 | 0.3 | 70* | -2
COc1ccc(NCC(=O)N/N=C/C=C/c2ccccc2[N+](=O)[O-])cc1 | -15 | 5 | 1 | 1 | 3
O=C(NC(=S)Nc1ccccc1)c1cccs1 | 1 | . | . | . | 2
SMILES | C8 TRAIL sens | PPC-1+TRAIL kill | FLuc stim CS | FLuc inhib CS | HSP90 refold inh
Cc1nn(-c2ccccc2)c(Cl)c1CN(C(=O)CCl)c1ccc(Cl)cc1 | 97* | -3 | 1.1 | -7 | 0
Cn1cccc1C(=O)C(=O)Nc1ccc(Cl)cc1 | 29 | 31 | 0.4 | 62* | 8
Cc1ccn2cc(-c3ccc(NC(=O)c4ccco4)cc3)nc2c1 | 45 | 36 | 0.4 | 55* | -1
Cc1ccc(-c2ccc(SCC(=O)Nc3ccc4c(c3)OCCO4)nn2)cc1 | 40 | 39 | 0.4 | 57* | -5
COc1cc(NC(=O)c2ccc(=O)[nH]n2)cc(OC)c1OC | -6 | . | . | . | -3
Cc1ccc(Nc2nnc(SCC(=O)Nc3ncc(S(=O)(=O)c4ccc([N+](=O)[O-])cc4)s3)s2)cc1 | 33 | 25 | 0.9 | 10 | 0
Cc1cc(NC(=O)c2ccc(Cl)cc2)cc(C)c1OCC(=O)N1CCOCC1 | 54* | . | . | . | 4
Cc1cc(C)n2nc(C(=O)Nc3ccc4c(c3)CCC4)nc2n1 | 26 | 29 | 0.5 | 52* | 0

Compound activity (PubChem)
